ChEMBL document CHEMBL3865830, “Multifunctional diamine AGE/ALE inhibitors with potential therapeutical properties against Alzheimer's disease” (Eur J Med Chem, 2016)
The source made the active and inactive calls. No cut-off for these calls is given here.

Assays:
PC-12 = experiment: Neuroprotective activity against MGO-induced apoptosis in rat PC12 cells assessed as reduction DNA fragmentation at 100 uM preincubated for 1 hr followed by MGO addition after 24 hrs by ELISA; assay type: functional, cell-based
Outline: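 PC12 cells pretreated 1 h at 37 °C with compound (10 or 100 µM) in D-PBS, then exposed to MGO (2 mM) for 24 h. Lysates analysed by anti-histone/anti-DNA-peroxidase ELISA for cytoplasmic mono- and oligonucleosomes, with ABTS read-out at 405 nm. Cells without MGO were the control; MGO alone was the apoptosis standard.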

Rattus norvegicus = species: Rattus norvegicus; experiment: Cytotoxicity against rat […] PC12 cells assessed as reduction in cell viability at 10 to 100 uM after 24 hrs by WST8-based CCK8 assay; assay type: toxicity; settings: pc-12, 24 h
Outline: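 PC12 Adh cells (rat pheochromocytoma-derived) grown in F-12K with 2.5% FBS, 15% horse serum and pen/strep at 37 °C, 5% CO2. Seeded at 5×10^3 cells/well; treated at 80% confluency with 10 or 100 µM for 24 h. 10% DMSO served as positive cytotoxicity control. CCK-8 added for 1 h at 37 °C, absorbance read at 450 nm. Viability given as % of untreated cells; at least three experiments in triplicate.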

[1] = Reactive carbonyl species trapping activity of compound assessed as MGO adduct formation at 10 mM preincubated for 24 hrs with MGO measured after 5 hrs by LCMS analysis; assay type: physicochemical; settings: 10000 µM
[2] = Reactive carbonyl species trapping activity of compound assessed as MGO adduct formation at 10 mM preincubated for 24 hrs with MGO measured after 0.5 hrs by LCMS analysis; assay type: physicochemical; settings: 10000 µM
[3] = Reactive carbonyl species trapping activity of compound assessed as MGO adduct formation at 10 mM preincubated for 24 hrs with MGO measured after 24 hrs by LCMS analysis; assay type: physicochemical; settings: 10000 µM
[4] = Reactive carbonyl species trapping activity of compound assessed as MDA adduct formation at 10 mM preincubated for 24 hrs with MDA measured after 5 hrs by LCMS analysis; assay type: physicochemical; settings: 10000 µM
[5] = Reactive carbonyl species trapping activity of compound assessed as MGO adduct formation at 10 mM preincubated for 24 hrs with MGO measured after 0.25 hrs by LCMS analysis; assay type: physicochemical; settings: 10000 µM
[6] = Metal chelating activity of compound assessed as compound-Cu2+ complex formation at 0.02 mM after 10 mins in presence of CuSO4.5H2O by complexometric indicator murexide based UV-Vis spectrophotometric analysis; assay type: physicochemical; settings: 20 µM
Outline: (§1)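 Compound (0.02-2 mM) incubated with CuSO4 (120 µM) for 10 min at rt, in 10 mM hexamine/HCl with 10 mM KCl (pH 5.0), or in buffer/MeOH 75:25 for poorly soluble compounds. Murexide added, 1 min more. The A485/A520 ratio gives free Cu2+ from a CuSO4 calibration curve (0-125 µM). % chelation is taken by difference from the no-compound control; triplicates.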

[7] = Reactive carbonyl species trapping activity of compound assessed as MDA adduct formation at 10 mM preincubated for 24 hrs with MDA measured after 1 hr by LCMS analysis; assay type: physicochemical; settings: 10000 µM
[8] = Metal chelating activity of compound assessed as compound-Cu2+ complex formation at 1 mM after 10 mins in presence of CuSO4.5H2O by complexometric indicator murexide based UV-Vis spectrophotometric analysis; assay type: physicochemical; settings: 1000 µM; outline: as §1
[9] = Metal chelating activity of compound assessed as compound-Cu2+ complex formation at 0.08 mM after 10 mins in presence of CuSO4.5H2O by complexometric indicator murexide based UV-Vis spectrophotometric analysis; assay type: physicochemical; settings: 80 µM; outline: as §1
[10] = Antioxidant activity assessed as inhibition of AAPH-induced peroxyl radical generation measured as trolox equivalent at 10 uM preincubated for 30 mins followed by AAPH addition measured evey 60 secs for 60 cycles by ORAC-FL assay; assay type: functional; settings: in the assay text read “90 secs” for “60 secs”
Outline: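 Fluorescein (12 nM) preincubated with compound (1-20 µM) or Trolox standard (1-50 µM) in D-PBS, at least 30 min at 37 °C. Reaction started with AAPH (30 mM). Fluorescence (ex 485/em 520 nm) read every 90 s for 60 cycles. Net AUC is converted to Trolox equivalents via the Trolox calibration line. Values are reported at 10 µM, from at least three independent experiments in triplicate.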

[11] = Metal chelating activity of compound assessed as compound-Cu2+ complex formation at 200 uM after 10 mins in presence of CuSO4.5H2O by complexometric indicator murexide based UV-Vis spectrophotometric analysis; assay type: physicochemical; outline: as §1
[12] = Reactive carbonyl species trapping activity of compound assessed as MDA adduct formation at 10 mM preincubated for 24 hrs with MDA measured after 0.5 hrs by LCMS analysis; assay type: physicochemical; settings: 10000 µM
[13] = Metal chelating activity of compound assessed as compound-Cu2+ complex formation at 0.5 mM after 10 mins in presence of CuSO4.5H2O by complexometric indicator murexide based UV-Vis spectrophotometric analysis; assay type: physicochemical; settings: 500 µM; outline: as §1
[14] = Reactive carbonyl species trapping activity of compound assessed as MDA adduct formation at 10 mM preincubated for 24 hrs with MDA measured after 0.25 hrs by LCMS analysis; assay type: physicochemical; settings: 10000 µM
[15] = Reactive carbonyl species trapping activity of compound assessed as MGO adduct formation at 10 mM preincubated for 24 hrs with MGO measured after 1 hr by LCMS analysis; assay type: physicochemical; settings: 10000 µM
[16] = Reactive carbonyl species trapping activity of compound assessed as MGO adduct formation at 10 mM preincubated for 24 hrs with MGO measured after 15 mins by LCMS analysis; assay type: physicochemical; settings: 0.25 h, 10000 µM
[17] = Metal chelating activity of compound assessed as compound-Cu2+ complex formation at 0.05 mM after 10 mins in presence of CuSO4.5H2O by complexometric indicator murexide based UV-Vis spectrophotometric analysis; assay type: physicochemical; settings: 50 µM; outline: as §1
[18] = Metal chelating activity of compound assessed as compound-Cu2+ complex formation at 0.1 mM after 10 mins in presence of CuSO4.5H2O by complexometric indicator murexide based UV-Vis spectrophotometric analysis; assay type: physicochemical; settings: 100 µM; outline: as §1
[19] = Reactive carbonyl species trapping activity of compound assessed as MDA adduct formation at 10 mM preincubated for 24 hrs with MDA measured after 24 hrs by LCMS analysis; assay type: physicochemical; settings: 10000 µM
[20] = Metal chelating activity of compound assessed as compound-Cu2+ complex formation at 2 mM after 10 mins in presence of CuSO4.5H2O by complexometric indicator murexide based UV-Vis spectrophotometric analysis; assay type: physicochemical; settings: 2000 µM; outline: as §1
[21] = Reactive carbonyl species trapping activity of compound assessed as MDA adduct formation at 10 mM preincubated for 24 hrs measured after 15 mins by LCMS analysis; assay type: physicochemical; settings: 0.25 h, 10000 µM

For `Cl.Cl.NCC(N)CCC(=O)NCCCn1cccc(O)c1=O` (configuration not stated), the Activity (PC-12) was “Active”, the Activity (Rattus norvegicus) was “Non-Toxic” and the Activity [1] was 100%. The Activity [2] was 98%, the Activity [3] was 98% and the Activity [4] was 85%. The Activity [5] was 97%, the Activity [6] was 11.11% and the Activity [7] was 81%. It also gave an Activity [8] of 74.89%, an Activity [9] of 37.47% and an Activity (umolequiv/umol) [10] of 1.96. The Activity [11] was 55.83%, the Activity [12] was 75% and the Activity [13] was 71.22%. For the same compound, the Activity [14] was 74%, the Activity [15] was 97% and the Activity [16] was 97%. For the same compound, the Activity [17] was 20.77%, the Activity [18] was 42.39% and the Activity [19] was 93%. For the same compound, the Activity [20] was 74.74%.

For `Cc1c(O)c(=O)ccn1CCC(=O)NCCCCC(N)CN.Cl.Cl` (configuration not stated), the Activity (Rattus norvegicus) was “Non-Toxic”, the Activity [1] was 99% and the Activity [2] was 99%. The Activity [3] was 100%, the Activity [4] was 89% and the Activity [5] was 99%. It also gave an Activity [6] of 21.31%, an Activity [7] of 88% and an Activity [8] of 96%. The Activity [9] was 48.35%, the Activity (umolequiv/umol) [10] was 1.24 and the Activity [11] was 74.7%. The Activity [12] was 88%, the Activity [13] was 91.66% and the Activity [14] was 86%. For the same compound, the Activity [15] was 99%, the Activity [16] was 99% and the Activity [17] was 38.95%. The Activity [18] was 52.98%, the Activity [19] was 92% and the Activity [20] was 97.73%.

In the case of `Cl.Cl.NCC(N)CCCNC(=O)CCn1cccc(O)c1=O` (configuration not stated), the Activity (Rattus norvegicus) is reported as “Non-Toxic”, the Activity [1] is reported as 99% and the Activity [2] is reported as 100%. It also gave an Activity [3] of 98%, an Activity [4] of 75% and an Activity [5] of 97%. The Activity [6] was 12.16%, the Activity [7] was 7% and the Activity [8] was 76.43%. The Activity [9] was 35.49%, the Activity (umolequiv/umol) [10] was 1.03 and the Activity [11] was 59.96%. For the same compound, the Activity [12] was 4%, the Activity [13] was 73.21% and the Activity [14] was 0%. The Activity [15] was 98%, the Activity [16] was 97% and the Activity [17] was 24.84%. The Activity [18] was 40.8%, the Activity [19] was 86% and the Activity [20] was 76.75%.

For `Cl.Cl.NCC(N)CCC(=O)N1CCN(C(=O)CCn2cccc(O)c2=O)CC1` (configuration not stated), the Activity (Rattus norvegicus) was “Non-Toxic”, the Activity [1] was 99% and the Activity [2] was 97%. It also gave an Activity [3] of 98%, an Activity [4] of 85% and an Activity [5] of 97%. For the same compound, the Activity [6] was 11.76%, the Activity [7] was 81% and the Activity [8] was 74.59%. For the same compound, the Activity [9] was 31.08%, the Activity (umolequiv/umol) [10] was 0.99 and the Activity [11] was 53.23%. The Activity [12] was 76%, the Activity [13] was 71.58% and the Activity [14] was 74%. It also gave an Activity [15] of 98%, an Activity [16] of 97% and an Activity [17] of 23.88%. For the same compound, the Activity [18] was 36.03%, the Activity [19] was 84% and the Activity [20] was 76.53%.

With `Cc1c(O)c(=O)ccn1CCCNC(=O)CCC(N)CN.Cl.Cl` (configuration not stated) the Activity (Rattus norvegicus) was “Non-Toxic”, the Activity [1] was 100% and the Activity [2] was 98%. It also gave an Activity [3] of 100%, an Activity [4] of 95% and an Activity [5] of 95%. For the same compound, the Activity [6] was 11.03%, the Activity [7] was 92% and the Activity [8] was 93.45%. The Activity [9] was 35.1%, the Activity (umolequiv/umol) [10] was 1.01 and the Activity [11] was 66.7%. For the same compound, the Activity [21] was 76%, the Activity [12] was 82% and the Activity [13] was 88.46%. The Activity [14] was 76%, the Activity [15] was 100% and the Activity [16] was 95%. The Activity [17] was 24.69%, the Activity [18] was 40.91% and the Activity [19] was 99%. For the same compound, the Activity [20] was 95.45%.
